Laboratory results: ChEMBL document CHEMBL1127395, “Synthesis and antimicrobial activity of novel 3-[(aminopyrimidiniumyl)thio]methyl cephalosporins” (1994)
In brackets after ≈: the same amount, converted by molar mass.

Legend:
Staphylococcus aureus [1] = assay: In vitro minimum inhibitory concentration for Staphylococcus aureus (ATCC 6538p) by agar dilution method
Enterobacter cloacae = assay: In vitro minimum inhibitory concentration for Enterobacter cloacae (ATCC-27508) by agar dilution method; assay type: functional; conditions: Enterobacter cloacae; read-out: MIC
Method in brief: (§1)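 Two-fold serial dilutions of each compound dispersed in Mueller-Hinton agar; plates spot-inoculated with 2 μL of standard test strain at 10^7 CFU/mL, incubated 37 °C for 20 h; MIC read as lowest concentration inhibiting growth.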

Proteus vulgaris = assay: In vitro minimum inhibitory concentration for Proteus vulgaris (ATCC-6059) by agar dilution method; assay type: functional; conditions: Proteus vulgaris; read-out: MIC
Method in brief: as §1

Klebsiella pneumoniae = assay: In vitro minimum inhibitory concentration for Klebsiella pneumoniae (ATCC-10031) by agar dilution method; assay type: functional; conditions: Klebsiella pneumoniae; read-out: MIC
Pseudomonas aeruginosa [2] = assay: In vitro minimum inhibitory concentration for Pseudomonas aeruginosa (ATCC 10145) by agar dilution method; assay type: functional
Method in brief: as §1

Klebsiella aerogenes = assay: In vitro minimum inhibitory concentration for Enterobacter aerogenes (ATCC-29751) by agar dilution method; assay type: functional; conditions: Klebsiella aerogenes; read-out: MIC
Method in brief: as §1

[3] = test system: Staphylococcus epidermidis; assay: In vitro minimum inhibitory concentration for Staphylococcus epidermidis (ATCC-12228) by agar dilution method; assay type: functional; conditions: Staphylococcus epidermidis; read-out: MIC
Method in brief: as §1

Pseudomonas aeruginosa [4] = assay: In vitro minimum inhibitory concentration for Pseudomonas aeruginosa (ATCC-27853) by agar dilution method; assay type: functional; conditions: Pseudomonas aeruginosa; read-out: MIC
Method in brief: as §1

Citrobacter freundii = assay: In vitro minimum inhibitory concentration for Citrobacter freundii (ATCC-8090) by agar dilution method; assay type: functional; conditions: Citrobacter freundii; read-out: MIC
Method in brief: as §1

Salmonella typhimurium = assay: In vitro minimum inhibitory concentration for Salmonella Typhimurium (ATCC-14028) by agar dilution method; assay type: functional, Salmonella enterica subsp. enterica serovar Typhimurium; conditions: Salmonella enterica; read-out: MIC
Method in brief: as §1

Escherichia coli = assay: In vitro minimum inhibitory concentration for Escherichia coli (ATCC-10536) by agar dilution method; assay type: functional; conditions: Escherichia coli; read-out: MIC
Method in brief: as §1

Serratia marcescens = assay: In vitro minimum inhibitory concentration for Serratia marcescens (ATCC-27117) by agar dilution method; assay type: functional; conditions: Serratia marcescens; read-out: MIC
Method in brief: as §1

Staphylococcus aureus [5] = assay: In vitro minimum inhibitory concentration for Staphylococcus aureus (ATCC 6538p) by agar dilution method; assay type: functional; conditions: Staphylococcus aureus, ATCC 6538p; read-out: MIC
Method in brief: as §1

Compound | MIC (Staphylococcus aureus [1]) [µg/mL] | MIC (Enterobacter cloacae) [µg/mL] | MIC (Proteus vulgaris) [µg/mL] | MIC (Klebsiella pneumoniae) [µg/mL] | MIC (Pseudomonas aeruginosa [2]) [µg/mL] | MIC (Klebsiella aerogenes) [µg/mL] | MIC [3] [µg/mL] | MIC (Pseudomonas aeruginosa [4]) [µg/mL] | MIC (Citrobacter freundii) [µg/mL] | MIC (Salmonella typhimurium) [µg/mL] | MIC (Escherichia coli) [µg/mL] | MIC (Serratia marcescens) [µg/mL] | MIC (Staphylococcus aureus [5]) [µg/mL]
CCC[n+]1c(N)cc(N)nc1SCC1=C(C(=O)[O-])N2C(=O)C(NC(=O)/C(=N\OC(C)(C)C(=O)O)c3cnc(N)s3)C2SC1 (stereo unspecified) | 2 (≈ 3.07 µM) | 0.03 (≈ 0.046 µM) | 0.06 (≈ 0.0921 µM) | 0.13 (≈ 0.199 µM) | 4 (≈ 6.14 µM) | 2 (≈ 3.07 µM) | 2 (≈ 3.07 µM) | 2 (≈ 3.07 µM) | 0.25 (≈ 0.384 µM) | 0.25 (≈ 0.384 µM) | 0.13 (≈ 0.199 µM) | 0.25 (≈ 0.384 µM) | 
CC(C)(O/N=C(\C(=O)NC1C(=O)N2C(C(=O)[O-])=C(CSc3nc(N)c4c([n+]3N)CCC4)CSC12)c1cnc(N)s1)C(=O)O (stereo unspecified) |  | 0.02 (≈ 0.0308 µM) | 0.06 (≈ 0.0923 µM) | 0.06 (≈ 0.0923 µM) | 2 (≈ 3.08 µM) | 0.25 (≈ 0.385 µM) | 2 (≈ 3.08 µM) | 2 (≈ 3.08 µM) | 0.03 (≈ 0.0462 µM) | 0.13 (≈ 0.2 µM) | 0.06 (≈ 0.0923 µM) | 0.13 (≈ 0.2 µM) | 4 (≈ 6.16 µM)
CC(C)(O/N=C(\C(=O)NC1C(=O)N2C(C(=O)O)=C(CSc3ncccn3)CSC12)c1cnc(N)s1)C(=O)O (stereo unspecified) |  | 0.5 (≈ 0.863 µM) | 0.063 (≈ 0.109 µM) | 0.5 (≈ 0.863 µM) | 32 (≈ 55.2 µM) | 16 (≈ 27.6 µM) | 8 (≈ 13.8 µM) | 16 (≈ 27.6 µM) | 1 (≈ 1.73 µM) | 2 (≈ 3.45 µM) | 1 (≈ 1.73 µM) | 2 (≈ 3.45 µM) | 16 (≈ 27.6 µM)
CC(C)(O/N=C(\C(=O)NC1C(=O)N2C(C(=O)O)=C(CSc3nc(O)cc(O)n3)CSC12)c1cnc(N)s1)C(=O)O (stereo unspecified) |  | 1 (≈ 1.63 µM) | 0.25 (≈ 0.409 µM) | 2 (≈ 3.27 µM) | 32 (≈ 52.3 µM) | 32 (≈ 52.3 µM) | > 128 | 32 (≈ 52.3 µM) | 8 (≈ 13.1 µM) | 8 (≈ 13.1 µM) | 4 (≈ 6.54 µM) | 4 (≈ 6.54 µM) | > 128
Cn1cc[n+]2c(SCC3=C(C(=O)[O-])N4C(=O)C(NC(=O)/C(=N\OC(C)(C)C(=O)O)c5cnc(N)s5)C4SC3)nc(N3CCOCC3)cc12 (stereo unspecified) |  | 0.06 (≈ 0.0836 µM) | 0.25 (≈ 0.348 µM) | 0.25 (≈ 0.348 µM) | 8 (≈ 11.1 µM) | 8 (≈ 11.1 µM) | 2 (≈ 2.79 µM) | 4 (≈ 5.57 µM) | 0.5 (≈ 0.697 µM) | 0.5 (≈ 0.697 µM) | 0.25 (≈ 0.348 µM) | 0.5 (≈ 0.697 µM) | 8 (≈ 11.1 µM)
CC(C)(O/N=C(\C(=O)NC1C(=O)N2C(C(=O)O)=C(CSc3nccc(N)n3)CSC12)c1cnc(N)s1)C(=O)O (stereo unspecified) |  | 0.5 (≈ 0.841 µM) | 0.063 (≈ 0.106 µM) | 0.5 (≈ 0.841 µM) | 16 (≈ 26.9 µM) | 8 (≈ 13.5 µM) | 16 (≈ 26.9 µM) | 8 (≈ 13.5 µM) | 1 (≈ 1.68 µM) | 1 (≈ 1.68 µM) | 1 (≈ 1.68 µM) | 1 (≈ 1.68 µM) | 32 (≈ 53.8 µM)
CC[n+]1c(N)cc(N)nc1SCC1=C(C(=O)[O-])N2C(=O)C(NC(=O)/C(=N\OC(C)(C)C(=O)O)c3cnc(N)s3)C2SC1 (stereo unspecified) |  | 0.03 (≈ 0.047 µM) | 0.03 (≈ 0.047 µM) | 0.06 (≈ 0.0941 µM) | 2 (≈ 3.14 µM) | 2 (≈ 3.14 µM) | 1 (≈ 1.57 µM) | 1 (≈ 1.57 µM) | 0.13 (≈ 0.204 µM) | 0.25 (≈ 0.392 µM) | 0.06 (≈ 0.0941 µM) | 0.13 (≈ 0.204 µM) | 2 (≈ 3.14 µM)
CC(C)(O/N=C(\C(=O)NC1C(=O)N2C(C(=O)[O-])=C(CSc3nc(N)cc(N)[n+]3N)CSC12)c1cnc(N)s1)C(=O)O (stereo unspecified) |  | 0.02 (≈ 0.032 µM) | 0.02 (≈ 0.032 µM) | 0.06 (≈ 0.096 µM) | 1 (≈ 1.6 µM) | 1 (≈ 1.6 µM) | 2 (≈ 3.2 µM) | 1 (≈ 1.6 µM) | 0.06 (≈ 0.096 µM) | 0.13 (≈ 0.208 µM) | 0.06 (≈ 0.096 µM) | 0.06 (≈ 0.096 µM) | 4 (≈ 6.4 µM)
